In ChEMBL document CHEMBL1153864, “Phase transfer catalyzed synthesis of bis-quinolines: antileishmanial activity in experimental visceral leishmaniasis and in vitro antibacterial evaluation” (Eur J Med Chem, 2009):
Calls of active or inactive are those of the source.

Columns and labels:
Staphylococcus aureus [1] = assay: Antibacterial activity against Staphylococcus aureus ML6 ug/ml after 24 hrs by agar dilution method; assay type: functional; conditions: ML6, 24 h
How it was run: (§1)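 Agar dilution MIC. Compound dissolved in sterile 0.2% DMSO, diluted in distilled water and mixed into molten nutrient agar (pH 7.2–7.4) at 5, 10, 25, 50; plate with 0.2% DMSO as control. Gram-positives grown 18 h in nutrient broth, Gram-negatives in peptone water. Stationary-phase suspension set to 0.5 McFarland, diluted 1:100, spot-inoculated at about 10^5 CFU per loopful. Plates held 24 h at 37 °C (up to 72 h if needed). MIC is the lowest level with no growth.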

Leishmania donovani [2] = assay: Antileishmanial activity against Leishmania donovani MHOM/IN/1983/AG83 promastigotes assessed as induction of membrane blebbing at 11.5 ug/ml after 2 hrs by transmission electron microscopy; assay type: functional, organism-based
How it was run: (§2)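 Log-phase promastigotes, grown at 22 °C in M199 with 10% FBS, were exposed for 2 h to the compound; controls received 0.1% DMSO alone. Cells were then sectioned, stained on copper grids with uranyl acetate and lead acetate for 10-15 min each, and examined by TEM for ultrastructural changes.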

Vibrio cholerae [3] = assay: Antibacterial activity against Vibrio cholerae 569B after 24 hrs by agar dilution method; assay type: functional
Shigella dysenteriae [4] = assay: Antibacterial activity against Shigella dysenteriae 6 NCTC 100/54 at 25 ug/ml after 24 hrs by agar dilution method; assay type: functional, organism-based
Escherichia coli [5] = assay: Antibacterial activity against Escherichia coli ATCC 25938 at 50 ug/ml after 24 hrs by agar dilution method; assay type: functional; conditions: ATCC 25938, 24 h; how it was run: as §1
Proteus mirabilis [6] = assay: Antibacterial activity against Proteus mirabilis 7 at 10 ug/ml after 24 hrs by agar dilution method; assay type: functional, organism-based; how it was run: as §1
Proteus mirabilis [7] = assay: Antibacterial activity against Proteus mirabilis 7 at 25 ug/ml after 24 hrs by agar dilution method; assay type: functional, organism-based; how it was run: as §1
Staphylococcus aureus [8] = assay: Antibacterial activity against Staphylococcus aureus ML145 at 5 ug/ml after 24 hrs by agar dilution method; assay type: functional; conditions: ML145, 24 h; how it was run: as §1
Escherichia coli [9] = assay: Antibacterial activity against Escherichia coli ATCC 25938 at 10 ug/ml after 24 hrs by agar dilution method; assay type: functional, organism-based; how it was run: as §1
Vibrio cholerae [10] = assay: Antibacterial activity against Vibrio cholerae 569B at 50 ug/ml after 24 hrs by agar dilution method; assay type: functional
Shigella dysenteriae [11] = assay: Antibacterial activity against Shigella dysenteriae 6 NCTC 100/54 at 5 ug/ml after 24 hrs by agar dilution method; assay type: functional, organism-based
Leishmania donovani [12] = assay: Antileishmanial activity against Leishmania donovani MHOM/IN/1983/AG83 promastigotes after 4 hrs by MTT assay; assay type: functional, organism-based; conditions: MHOM/IN/1983/AG83, 4 h
How it was run: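 AG83 promastigotes kept at 22 °C in M199 + 10% FBS. Log-phase cells (2×10^6/ml) exposed 2 h at 22 °C to 1, 3, 5, 7, 10, 15 compound; DMSO at 0.1% final. Cells washed with PBS, incubated 4 h at 22 °C with MTT (2 mg/ml). Formazan dissolved in DMSO and read at 570 nm; % lysis computed, IC50 by linear regression.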

Salmonella typhimurium [13] = assay: Antibacterial activity against Salmonella Typhimurium NCTC 74 at 25 ug/ml after 24 hrs by agar dilution method; assay type: functional, organism-based; conditions: Salmonella enterica subsp. enterica serovar Typhimurium; how it was run: as §1
Bacillus licheniformis = assay: Antibacterial activity against […] Bacillus licheniformis NCTC 10341 after 24 hrs by agar dilution method; assay type: functional; conditions: NCTC 10341, 24 h; how it was run: as §1
Escherichia coli [14] = assay: Antibacterial activity against Escherichia coli ATCC 25938 at 25 ug/ml after 24 hrs by agar dilution method; assay type: functional, organism-based; how it was run: as §1
Leishmania donovani [15] = assay: Antileishmanial activity against Leishmania donovani MHOM/IN/1983/AG83 promastigotes assessed as induction of membrane blebbing at 2 ug/ml after 2 hrs by transmission electron microscopy; assay type: functional, organism-based; how it was run: as §2
Mus musculus = assay: Toxicity in BALB/c mouse assessed as effect on serum glutamate pyruvate transaminase levels at 5.5 mg/kg, ip administered two times per week for 4 weeks; assay type: organism-based; parameters: dose 5.5 mg/kg, route intraperitoneal; conditions: in vivo, 672 h
How it was run: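 Normal BALB/c mice were dosed ip twice per week for 4 weeks. Blood was collected one month after treatment, and serum SGPT and SGOT (IU/l) and blood urea (mg/dl) were measured with commercial kits and compared with untreated normal mice.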

Macrophage = assay: Induction of nitric oxide production in Leishmania donovani MHOM/IN/1983/AG83 infected golden Syrian hamster peritoneal macrophages; assay type: functional, cell-based; conditions: Mesocricetus auratus
Staphylococcus aureus [16] = assay: Antibacterial activity against Staphylococcus aureus ML6 at 50 ug/ml after 24 hrs by agar dilution method; assay type: functional; conditions: ML6, 24 h; how it was run: as §1
Salmonella typhimurium [17] = assay: Antibacterial activity against Salmonella Typhimurium NCTC 74 at 10 ug/ml after 24 hrs by agar dilution method; assay type: functional, organism-based; conditions: Salmonella enterica subsp. enterica serovar Typhimurium; how it was run: as §1
Leishmania donovani [18] = assay: Antileishmanial activity against Leishmania donovani MHOM/IN/1983/AG83 promastigotes assessed as induction of chromatin condensation at 11.5 ug/ml after 2 hrs by transmission electron microscopy; assay type: functional, organism-based
Vibrio cholerae [19] = assay: Antibacterial activity against Vibrio cholerae 582 at 5 ug/ml after 24 hrs by agar dilution method; assay type: functional; conditions: Vibrio cholerae, 582, 24 h
Staphylococcus aureus [20] = assay: Antibacterial activity against Staphylococcus aureus ML145 at 10 ug/ml after 24 hrs by agar dilution method; assay type: functional; conditions: ML145, 24 h; how it was run: as §1
Vibrio cholerae [21] = assay: Antibacterial activity against Vibrio cholerae 582 at 25 ug/ml after 24 hrs by agar dilution method; assay type: functional; conditions: Vibrio cholerae, 582, 24 h
Proteus mirabilis [22] = assay: Antibacterial activity against Proteus mirabilis 175 after 24 hrs by agar dilution method; assay type: functional; conditions: Proteus mirabilis, 175, 24 h; how it was run: as §1
[23] = Down regulation of TNFalpha release Leishmania donovani MHOM/IN/1983/AG83 infected bacterial liposaccharide-stimulated golden Syrian hamster peritoneal macrophages; assay type: functional, cell-based; conditions: Mesocricetus auratus; Macrophage
Proteus mirabilis [24] = assay: Antibacterial activity against Proteus mirabilis 175 at 10 ug/ml after 24 hrs by agar dilution method; assay type: functional, organism-based; how it was run: as §1
[25] = Down regulation of IL6 release Leishmania donovani MHOM/IN/1983/AG83 infected interferon gamma-stimulated golden Syrian hamster peritoneal macrophages; assay type: functional, cell-based; conditions: Mesocricetus auratus; Macrophage
Shigella dysenteriae [26] = assay: Antibacterial activity against Shigella dysenteriae 7 NCTC 519/66 at 50 ug/ml after 24 hrs by agar dilution method; assay type: functional; conditions: 7 NCTC 519/66, 24 h
Leishmania donovani [27] = assay: Antileishmanial activity against Leishmania donovani MHOM/IN/1983/AG83 promastigotes infected BALB/c mouse assessed as spleen weight at 12.5 mg/kg, ip administered two times per week for 4 weeks; assay type: functional; conditions: route intraperitoneal
How it was run: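 BALB/c mice (4-6 weeks) were infected iv with 2 × 10^7 freshly transformed promastigotes. One month later, groups were dosed ip in 0.2% Tween 80 in PBS (0.02 M), twice weekly for one month (8 doses); controls got vehicle only. Mice were killed one month post-treatment and spleen and liver were weighed. Parasite load came from Giemsa impression smears as organ weight (mg) × amastigotes per cell nucleus × 2 × 10^5. Values are mean ± S.E. of 5 mice; unpaired t-test.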

[28] = Down regulation of IL6 release Leishmania donovani MHOM/IN/1983/AG83 infected bacterial liposaccharide-stimulated golden Syrian hamster peritoneal macrophages; assay type: functional, cell-based; conditions: Mesocricetus auratus; Macrophage
Leishmania donovani [29] = assay: Antileishmanial activity against Leishmania donovani MHOM/IN/1983/AG83 promastigotes assessed as induction of kinetoplast enlargement at 2 ug/ml after 2 hrs by transmission electron microscopy; assay type: functional, organism-based; how it was run: as §2

Clc1ccc(OCOc2ccc(Cl)c3cccnc23)c2ncccc12
Non-toxic: Activity (Mus musculus)
inactive: Activity (Shigella dysenteriae [4]) | Activity (Proteus mirabilis [6]) | Activity (Proteus mirabilis [7]) | Activity (Escherichia coli [9]) | Activity (Shigella dysenteriae [11]) | Activity (Salmonella typhimurium [13]) | Activity (Escherichia coli [14]) | Activity (Salmonella typhimurium [17]) | Activity (Proteus mirabilis [24])
50 µg/mL: MIC (Bacillus licheniformis) | MIC (Proteus mirabilis [22])
100%: inhibition at 50 µg/mL (Escherichia coli [5]) | inhibition at 5 µg/mL (Staphylococcus aureus [8]) | inhibition at 50 µg/mL (Vibrio cholerae [10]) | inhibition at 50 µg/mL (Staphylococcus aureus [16]) | inhibition at 5 µg/mL (Vibrio cholerae [19]) | inhibition at 10 µg/mL (Staphylococcus aureus [20]) | inhibition at 25 µg/mL (Vibrio cholerae [21]) | inhibition at 50 µg/mL (Shigella dysenteriae [26])
10 µg/mL: MIC (Staphylococcus aureus [1])
90 mg: Activity (Leishmania donovani [27])
active: Activity (Leishmania donovani [2]) | Activity (Leishmania donovani [15]) | Activity (Macrophage) | Activity (Leishmania donovani [18]) | Activity [23] | Activity [25] | Activity [28] | Activity (Leishmania donovani [29])
25 µg/mL: MIC (Vibrio cholerae [3])
2 µg/mL: IC50 (Leishmania donovani [12])
